PAX8 inh HTS: inhibitors of PAX8 transcriptional activity in RMG-I cells. inhibition, % at 12.6 µM. RMG-I TPO-luciferase reporter, SteadyGlo, 24 h. actives 1.2% (n = 360,000);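 active means mean replicate inhibition at least 60% with every replicate also reaching 60%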;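 further: luciferase light reporting Pax8 driven TPO promoter activity; plate controls were median of neutral control wells for no effect and mitoxantrone controls for full effect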
Cneo AK release: causes C. neoformans cell lysis | adenylate kinase release luminescence, 4 h; normalised: neutral wells 0, clomiphene wells 100 | lysis activity, % at 15 µM | actives 0.2% (n = 360,000) | AID 651654;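 active means mean lysis activity across replicates of at least 80%, whatever share of replicates individually reach that level; inactive means mean lysis activity below 80%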
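Assay system: C. neoformans cells. Amount: yeast cell density of 5 × 10^6 cells/mL. Technique: AK luminescence. Buffer or medium: YPD. Times: static 4 h at 37 °C with compound, 1 h detection. Dosing: single-point compound dose. Read-out: lysis from increased AK signal.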
dFosB act-1: enhances mouse delta FosB homodimer DNA binding | P13346 | purified delta FosB, TAMRA-CDK5 oligo fluorescence polarization; percent of positive-control signal above neutral wells | activation, % at 25 µM | actives 0.99% (n = 340,000) | AID 493131;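 active means mean activation above about 17%, with every replicate also reaching it, limit read from the data, passing the limit was not always enough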
HIV Env fusion: blocks HIV Env-driven cell-cell fusion; HeLa-JRFL Env/CEM21 cell fusion, luciferase; inhibition, % at 12.3 µM; actives 1.1% (n = 360,000);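 active means mean replicate inhibition score of at least 50 and every replicate individually at or above 50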;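 further: 0% = plate neutral controls and 100% = maraviroc near 300 nM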
INS-1E GSIS act: GLuc luminescence reporter in INS-1E cells, primary screen for activators of glucose-dependent secretion of insulin. activation, % at 16.6 µM. INS-1E GLuc reporter insulin secretion, 2-3 h. actives 0.61% (n = 370,000). AID 743287;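 active means lowest replicate activation of at least 40%, so every replicate reaches that level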;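 further: 0% = median of neutral control wells and 100% = median of IBMX positive control wells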
CDK5 inh: blocks human CDK5/p35 kinase activity. inhibition, % at 10 µM. AID 488839. Recombinant CDK5/p35, ADP-Glo luminescence, 60 min. Q00535+Q15078. actives 0.01% (n = 330,000);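 active means highest replicate inhibition of at least 50% and at least 75% of replicates reaching 50%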;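 further: plate controls were DMSO neutral control for no effect and GW8510 at 10 µM for full effect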
Target sequence (Q00535 whole entry, looked up): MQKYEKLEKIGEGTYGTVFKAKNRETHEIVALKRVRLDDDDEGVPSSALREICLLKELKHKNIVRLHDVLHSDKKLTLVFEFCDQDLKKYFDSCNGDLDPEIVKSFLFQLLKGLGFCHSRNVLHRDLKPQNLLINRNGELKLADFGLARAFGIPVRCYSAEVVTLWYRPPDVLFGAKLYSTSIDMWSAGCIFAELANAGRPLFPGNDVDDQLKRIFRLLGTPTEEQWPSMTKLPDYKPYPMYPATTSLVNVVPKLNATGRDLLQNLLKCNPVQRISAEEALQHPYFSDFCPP
Target sequence (Q15078 whole entry, looked up): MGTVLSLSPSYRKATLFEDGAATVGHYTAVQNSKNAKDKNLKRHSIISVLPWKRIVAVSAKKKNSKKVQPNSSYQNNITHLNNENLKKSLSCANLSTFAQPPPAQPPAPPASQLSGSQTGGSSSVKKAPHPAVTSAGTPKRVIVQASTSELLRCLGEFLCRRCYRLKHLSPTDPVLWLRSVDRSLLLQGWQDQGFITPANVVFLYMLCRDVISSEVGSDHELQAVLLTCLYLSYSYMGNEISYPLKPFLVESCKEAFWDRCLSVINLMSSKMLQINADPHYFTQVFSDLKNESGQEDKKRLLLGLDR
dFosB act-2: enhances mouse delta FosB homodimer binding to DNA. shares compounds with dFosB act-1. purified delta FosB, TAMRA-CDK5 oligo fluorescence polarization; normalised: neutral wells 0, positive control 100. activation, % at 24.9 µM. 2,400 tested, under 10 active;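 active means highest replicate activation at or above 34% and every replicate reaching that threshold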;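 further: higher polarization means more probe DNA bound by delta FosB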
An asterisk follows results filed as active; i = inactive; . = no result given; [ ] = remark or other dose. Compounds with a hit are over-represented: about 2.9% of the library has one in this group of screens.

SMILES	PAX8 inh HTS	Cneo AK release	dFosB act-1	HIV Env fusion	INS-1E GSIS act	CDK5 inh	dFosB act-2
O=C(Nc1ccc(CN2CCOCC2)cc1)c1ccc(-c2cc(Cl)ccc2Cl)o1	21	-2	26*	24	.	1	0
CCCNC(=O)N1[C@@H]2CN(C(=O)C3CC3)c3ccccc3[C@@H]2[C@@H]1CO	3	-5	.	.	6	.	.
O=C(Nc1nccs1)c1ccc(-c2cccc([N+](=O)[O-])c2)o1	-170	0	26*	-74	15	-1	2
CC(=O)Nc1ccc(NC(=O)C(C)OC(=O)c2cccc(S(=O)(=O)N3CCCCC3)c2)cc1 (stereo not given)	1	1	32*	-17	4	0	-4
Cc1ccc(-c2cc3c(N=O)c4ccccc4c-3n[nH]2)cc1	-79	.	32*	-161	9	1	2
C=CCNc1nc(NCc2ccccc2)c(C#N)c2c1CN(C)CC2	17	4	4	21	.	1	.
COC(=O)C1=C(C)N(Cc2cccc(C(F)(F)F)c2)C(=NCC2CC2)NC1c1ccc(F)cc1 (stereo not given)	-6	.	.	33	-18	.	.
COc1ccc(NC(=O)Nc2ccc3c(c2)C(=O)N([C@H](C)CO)C[C@@H](C)[C@H](CN(C)Cc2ccc(C(F)(F)F)cc2)O3)cc1	12	0	.	11[16.7 µM]	-9	.	.
CCOC(=O)Nc1ccc2c(COC(=O)CN(C)S(=O)(=O)c3ccc(C)cc3)cc(=O)oc2c1	-15	1	36*	-64	6	1	7
O=C(Nc1ccnn1C1CCN(C2CCCC2)CC1)c1ccccc1Cl	-15	-3	-2	-5	14	0	.
CCCC#Cc1cnc2c(c1)C(=O)N([C@H](C)CO)C[C@H](C)[C@@H](CN(C)Cc1ccc(F)cc1)O2	.	8	.	6[16.7 µM]	-27	.	.
Cc1cccc(Nc2nc(N)c([N+](=O)[O-])c(N3CCN(C)CC3)n2)c1	-3	-1	-3	17	20	6	.
CC1CCCC/C1=N/Nc1ccc([N+](=O)[O-])cc1[N+](=O)[O-] (stereo not given)	.	8	0	.	.	4	.
O=C(COC(=O)CSc1nnc(-c2ccc(Cl)cc2)o1)NCc1ccc2c(c1)OCO2	.	3	24*	.	.	1	3
CN(C)CCCNc1ncnc2sc(-c3ccccc3)cc12	-27	-1	27*	-9	6	-1	1
Cc1noc(C)c1NC(=O)N(C)C[C@@H]1Oc2c(NS(C)(=O)=O)cccc2C(=O)N([C@H](C)CO)C[C@@H]1C	.	6	.	11[16.7 µM]	6	.	.
C[C@@H]1CN([C@H](C)CO)C(=O)c2cc(C#CC3(O)CCCC3)cnc2O[C@@H]1CN(C)C(=O)C1CC1	.	.	.	-9[16.7 µM]	11	.	.
O=C(COC(=O)/C=C/c1cccc(Cl)c1Cl)Nc1ccc2[nH]c(=O)[nH]c2c1	6	0	35*	.	-3	1	3
O=C(Nc1cc(Br)ccc1O)c1cc(-c2ccc3c(c2)OCO3)on1	-143	0	77*	-37	2	2	1
COc1ccc(S(=O)(=O)N(C)C[C@H]2Oc3ccc(N(C)C)cc3C(=O)N([C@@H](C)CO)C[C@H]2C)cc1	-2	18	.	12[16.7 µM]	4	.	.
CC1(C(=O)NS(=O)(=O)c2ccc(Cl)cc2)CCN1C(=O)C1(c2ccccc2)CCCC1 (stereo not given)	3	8	.	7	.	.	.
Cc1cccc(C)c1-n1nnnc1C(c1ccnc2ccccc12)N(CCC#N)Cc1ccccc1 (stereo not given)	8	.	.	7	-5	.	.
CC(C)NC(=O)N(C)C[C@H]1Oc2c(NC(=O)CCCCCC(=O)Nc3ccccc3N)cccc2C(=O)N([C@H](C)CO)C[C@H]1C	-17	.	.	.	-5	.	.
Cc1ccccc1COc1cccc(/C=N/NC(=O)c2nnn(-c3nonc3N)c2C)c1	-10	5	24*	-1	8	2	0
COc1ccc(NC(=O)N(C)C[C@@H]2Oc3ncc(C#CCC(C)C)cc3C(=O)N([C@H](C)CO)C[C@@H]2C)cc1	.	-1	.	1[16.7 µM]	-12	.	.
SMILES	PAX8 inh HTS	Cneo AK release	dFosB act-1	HIV Env fusion	INS-1E GSIS act	CDK5 inh	dFosB act-2
COc1ccc(-c2cc(C(=O)Nc3cc(S(=O)(=O)N4CCOCC4)ccc3N3CCOCC3)c3ccccc3n2)cc1	40	.	34*	21	-12	-1	5
O=C(Cn1c(=O)n(CC(=O)NCc2ccccc2)c2ccccc21)NCc1ccccc1	.	-1	24*	.	.	1	-1
O=C(NC(=S)Nc1ccc2oc(=O)ccc2c1)c1cccc(Cl)c1	-25	4	88*	-2	2	0	0
O=C(Nc1cccc(F)c1)N1CC(=O)N2[C@@H](CO)[C@@H](c3ccc(C#CC4CC4)cc3)[C@@H]2C1	.	.	.	.	1	.	.
CC(=O)Nc1nc(-c2cc([N+](=O)[O-])cs2)cs1	-11	.	29*	-2	1	-1	-2
COc1cccc(-n2c(SCC(=O)Nc3cc(C)on3)nc3c([nH]c4ccccc43)c2=O)c1	37	-2	39*	4	9	-2	3
CCc1ccccc1NC(=O)c1nnn(CC(=O)Nc2cccc(C)c2C)c1N	.	1	42*	.	.	0	-8
Cc1ccc(CSCC(=O)N/N=C/c2ccc(OCC(=O)Nc3ccc(C)cc3)cc2)cc1	.	2	27*	.	.	1	9
CCC(=O)Nc1ccc2c(c1)OC[C@H](C)N(C(=O)c1ccc(F)cc1)C[C@@H](C)[C@H](OC)CN(C)C2=O	-12	0	.	8[16.7 µM]	1	.	.
COc1cc(OC)cc(-n2nnnc2SCC(=O)Nc2ccc(C(C)=O)cc2)c1	.	0	37*	.	.	-1	-7
COc1ccc(CC(=O)Nc2ccc(-c3noc(-c4ccc(Cl)cc4)n3)cc2)cc1	.	-2	60*	-15	26	1	7
CSc1cccc(NC(=O)c2nnn(CC(=O)Nc3cc(C)cc(C)c3)c2N)c1	-9	1	64*	13	6	0	0
COc1ccc(C(OCC(O)CNCCc2ccc(S(N)(=O)=O)cc2)c2ccc(OC)cc2)cc1 (stereo not given)	10	1	-7	-9	-17	-1	.
COc1ccc(-n2nc(C(=O)NCC(=O)Nc3cc(OC)c(OC)c(OC)c3)c3ccccc3c2=O)cc1OC	27	4	24*	17	0	1	-2
C[C@H](CO)N1C[C@H](C)[C@@H](CN(C)Cc2ccc(Oc3ccccc3)cc2)Oc2c(NS(C)(=O)=O)cccc2C1=O	0	2	.	.	-21	.	.
Cc1ccc(C(C)C)c(OCC(=O)NNC(=O)Cn2[nH]c(=O)c3ccccc3c2=O)c1	-2	1	35*	-7	13	0	4
C[C@@H]1CCCCO[C@H](CN(C)S(=O)(=O)c2ccc(Cl)cc2)[C@@H](C)CN([C@H](C)CO)C(=O)c2cc(NC(=O)Cc3ccccc3)ccc2O1	-2	1	.	-2[16.7 µM]	-1	.	.
CC(C)NC(=O)N1C[C@@H]2[C@H](c3ccccc31)[C@H](CO)N2C(=O)c1ccncc1	-29	2	.	.	11	.	.
